2 compounds from publication PMC12578630 (Nature Microbiology, 2025) can be followed below.

≈ marks a conversion by molar mass, not a printed value. Like-named read-outs stand apart in the source and are kept apart here.

The subject of data set [1] is CRAB QLH-2022-637. In words: Bacterial resistance development, serial passage. The data set is classed as cell-based, Acinetobacter baumannii. Particulars: serial passage at 0.5-fold MIC.
Data set [2] can be described thus: Histologic changes in the kidney and colon. The data set is classed as in vivo, mouse. Particulars: H&E, infected and treated mice. The gist of the method:
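Tissue fixed in 4% paraformaldehyde for at least 24 h, dehydrated through graded ethanol, cleared in xylene, paraffin-embedded. Sections cut at 4 μm, dried at 60 °C, dewaxed and rehydrated. Stained with haematoxylin (3–5 min), differentiated and blued, counterstained with eosin (15 s), then dehydrated, cleared and mounted in neutral balsam. Imaged by light microscopy.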

Data set [3] has as its system MRSA QLH-2022-718. In words: Bacterial resistance development, serial passage. The data set is classed as cell-based, Staphylococcus aureus. The note with it: for MIC: Staphylococcus aureus, MRSA.

In the case of polymyxin B, the “fold increase in MIC after 20 passages” value in data set [1] worked out at 32 fold. The “kidney tissue histology, in words” value in data set [2] was “A small amount of venous stasis”.

As to `CN[C@H](CC(C)C)C(=O)N[C@H]1C(=O)N[C@@H](CC(N)=O)C(=O)N[C@H]2C(=O)N[C@H]3C(=O)N[C@H](C(=O)N[C@H](C(=O)O)c4cc(O)cc(O)c4-c4cc3ccc4O)[C@H](O)c3ccc(c(Cl)c3)Oc3cc2cc(c3O[C@@H]2O[C@H](CO)[C@@H](O)[C@H](O)[C@H]2O[C@H]2C[C@](C)(N)[C@H](O)[C@H](C)O2)Oc2ccc(cc2Cl)[C@H]1O` [vancomycin], the figures for the MIC in data set [3] (read-out: MIC after 18 passages) and in data set [3] (read-out: MIC at the first passage) were at least 64 µg/mL and 0.5 µg/mL (≈ 0.345 µM), respectively. Besides, the “fold increase in MIC after 18 passages” value in data set [3] (serial passage at 0.5-fold MIC) is reported as at least 128 fold. The “kidney tissue histology, in words” value in data set [2] was “histopathological changes: cytoplasmic rarefaction and pale staining”.

By MIC is commonly meant the lowest concentration that inhibits growth of the organism.
